Series [1] concerns CYP3A4/CYP1A2. As to conditions: 14 patients, repeat-dose dabrafenib (HPMC capsules); cited from earlier work.
In series [2] the test system is CYP2C9. Particulars: 14 patients, repeat-dose dabrafenib (HPMC capsules); cited from earlier work.
Series [3] has as its system OATP1B1. As to conditions: in vitro; cited from earlier work.
Series [4] has as its system OATP1B3. Particulars: in vitro; cited from earlier work.
Series [5] relates to CYP3A4. As to conditions: in vitro, via activation of the pregnane X receptor and constitutive androstane receptor; cited from earlier work.
The conditions of series [6]: cited from earlier work.
Series [7] deals with BCRP. Particulars: in vitro; cited from earlier work.
Series [8] has as its system CYP2B6. Particulars: in vitro, via activation of the pregnane X receptor and constitutive androstane receptor; cited from earlier work.
For series [9] the following is noted: human, plasma.
For series [10], the system named is CYP3A4. Nature of the series: Effect of dabrafenib.
Series [11] in a line: Safety and tolerability in patients. The format is in vivo, human. As to conditions: 16 patients, midazolam 3 mg. Put shortly: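 Open-label, fixed-sequence study in patients with BRAF V600 mutation–positive tumours. CYP3A and OATP1B1/1B3 probe substrates (3 mg and 10 mg) were given together on day 1, then with the test compound (150 mg twice daily, days 8–23) on days 8 and 22, after an overnight fast of at least 8 h. Monitoring covered physical examination, vital signs, 12-lead ECG, haematology and clinical chemistry, and AEs graded by NCI CTCAE v4.03.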

For series [12] the following is noted: in vivo; cited from earlier work.
For series [13] the following is noted: cited from earlier work. This is another data set of the same source.
For series [14], the system named is OATP1B1/1B3. Nature of the series: Effect of dabrafenib. The format is in vivo, human.
The mark [15] stands for this setting: initial administration of dabrafenib vs midazolam alone.
Where [16] appears, read: clinical study, coadministration with gemfibrozil.
The mark [17] stands for this setting: repeat dabrafenib dosing 150 mg twice daily (steady state) vs rosuvastatin alone.

Molecules are shown by their SMILES. Several values for one entry are separate records, joined by “and”; a condition that tells them apart may be missing. Equal values may be shown once.

On to `CC(=O)C[C@H](c1ccccc1)c1c(O)c2ccccc2oc1=O` [R‐warfarin], for which the “decrease in single‐dose AUC” value in [1] is reported as 33%.
As for `CC(=O)C[C@@H](c1ccccc1)c1c(O)c2ccccc2oc1=O` [S‐warfarin], the “decrease in single‐dose AUC” value in series [2] is listed as 37%.
Turning to `CC(C)(C(=O)O)c1nc(-c2cccc(NS(=O)(=O)c3c(F)cccc3F)c2F)c(-c2ccnc(N)n2)s1` [carboxy‐dabrafenib], the “inhibition of OATP1B1” value in series [3] is “inhibitors”. Besides, in series [4], the “inhibition of OATP1B3” value is “inhibitors”.
For the compound `CC(C)(C)c1nc(-c2cccc(NS(=O)(=O)c3c(F)cccc3F)c2F)c(-c2ccnc(N)n2)s1` [dabrafenib], the “induction of CYP3A4” value in series [5] is on record as “induces”. For the same compound, the “AUC HPMC/gelatin” value in [6] (dabrafenib HPMC capsules vs gelatin capsules) is given as 1.8 fold. In addition, in series [6] (single oral dose of dabrafenib), the “median terminal‐phase half‐life (t1/2)” value is “≈ 8 hours” and the “time of peak plasma concentrations after dosing” value is “approximately 2 hours”. For the same compound, the oral bioavailability in [6] (single oral dose relative to an intravenous microdose) was 94.5%. Also, the “inhibition of OATP1B1” value in series [3] is “inhibitors”. Besides, the “inhibition of OATP1B3” value in series [4] is reported as “inhibitors”. Also, the “inhibition of BCRP” value in series [7] is recorded as “inhibitors”. In [8], the “induction of CYP2B6” value is recorded as “induces”.
With `CC(C)c1nc(-c2cccc(NS(=O)(=O)c3c(F)cccc3F)c2F)c(-c2ccnc(N)n2)s1` [desmethyl‐dabrafenib], the “inhibition of OATP1B1” value in series [3] is “inhibitors”. Also, the “inhibition of OATP1B3” value in series [4] is recorded as “inhibitors”. In addition, in series [7], the “inhibition of BCRP” value is listed as “inhibitors”.
As for `CC(C)(CO)c1nc(-c2cccc(NS(=O)(=O)c3c(F)cccc3F)c2F)c(-c2ccnc(N)n2)s1` [hydroxy‐dabrafenib], the “terminal half‐life of metabolite” value in series [6] (dabrafenib metabolites) was 582 min. Moreover, the “inhibition of OATP1B1” value in series [3] is “inhibitors”. The “inhibition of OATP1B3” value in series [4] is reported as “inhibitors”.
As for `Cc1ncc2n1-c1ccc(Cl)cc1C(c1ccccc1F)=NC2` [midazolam], the Tmax in [9] came to 15 min. Further, the “change in midazolam AUC0‐∞” value in [10] (setting [15]) is given as “no change”. The results for the “decrease in midazolam Cmax” value in series [10] (setting [15]) and in [10] (repeat dabrafenib dosing 150 mg twice daily (steady state) vs midazolam alone) were 1% and 47%, respectively. Moreover, in series [10] (initial and repeat dabrafenib dosing vs midazolam alone), the “effect of dabrafenib on midazolam tmax” value was “No effect”. Further, in series [11], the “grade 4 presyncope attributed to midazolam dosing” value stood at 1 patient.
On to `CC(C)c1nc(N(C)S(C)(=O)=O)nc(-c2ccc(F)cc2)c1/C=C/[C@@H](O)C[C@@H](O)CC(=O)O` [rosuvastatin], for which the “excreted unchanged in the feces” value in series [12] was 90%. For the same compound, in series [13] (setting [16]), the “rosuvastatin AUC change with gemfibrozil” value is 1.9 fold and the “rosuvastatin Cmax change with gemfibrozil” value is listed as 2.21 fold. Besides, in series [13] (healthy volunteer study, after 6 days of rifampin (inducer) dosing), the “alteration in the PK parameters of rosuvastatin” value is given as “no significant alteration”. The “rosuvastatin AUC increase with tipranavir/ritonavir” value in series [13] (tipranavir/ritonavir 500 mg/200 mg twice daily for 11 days) was 26%. In addition, in series [14] (dabrafenib at initiation of dosing vs rosuvastatin alone), the “increase in rosuvastatin Cmax” value is recorded as 1.9 fold. Also, in [14] (setting [17]), the “increase in rosuvastatin AUC0‐∞” value stood at 7%; the “increase in rosuvastatin Cmax” value is 2.56 fold and 2.6 fold.

The values above are taken from paper PMC8453865 (Clinical Pharmacology in Drug Development, 2021).
